This sample holds only a part of the variants without activity.
B1: tRNA (parent)
chain: GUUCCGUUGGCGUAAUGGUAACGCGUCUCCCUCCUAAGGAGAAGACUGCGGGUUCGAGUCCCGUACGGAACG

Variants of: B1
Assay: yeast fitness relative to wild type (ratio to wild type); higher = fitter; tRNA-Arg(CCU), competitive growth, 37 C, YPD
How it was run: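 For this measurement, the tRNA-Arg(CCU) gene was varied by chemical synthesis at a 3% per-site mutation rate across 69 sites, and each variant was placed at the native genomic locus in Saccharomyces cerevisiae. The pooled strains went through a 24-hour competition in YPD at 37°C in six parallel replicates, with amplicons from start and end populations read by 100-nucleotide paired-end sequencing. Darwinian fitness relative to wild type followed from the change in each genotype's frequency. Genotypes needed ≥ 100 starting reads, and estimates < 0.5 were set to 0.5.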

Variant	yeast fitness
GUUCCGUUGGCGUAAUGGUAACGCGUUUCCUUCCUAAGGAGAAGACUGCGGGUUUGAGUCCCGUACGGAACG [C27U C31U C55U]	0.643
GUUCCGUUGGCGUAAUGGUAACGCGUUUCCUUCCUAAGGAGAAGACUGCGGCUUCGAGGCCCGUACGGAACG [C27U C31U G52C U59G]	≤ 0.5
GUUCCGUUGGCGUAAUGGUAACGCGUUUCCCUACUAUGGAGAAGACUGCGGGUUCGGGUCCCGUACGGAACG [C27U C33A A37U A57G]	≤ 0.5
GUUCCGUUGGCGUAAUGGUAACGCGUUUCCCUGGUAAGGAGAAAACUGCAGAUUCGAGUCCCGUACGGAACG [C27U C33G C34G G44A G50A G52A]	0.558
GUUCCGUUGGCGUAAUGGUAACGCGUUUCCCUUCUAAGGCGAAGACUGCGGGUUCGGGUCCCGUAUGGAACG [C27U C33U A40C A57G C66U]	≤ 0.5
GUUCCGUUGGCGUAAUGGUAACGCGUUUCCCUUCUAAGGAGAAGACUGCGGGUUCGAGUCCCGUAUGGAACG [C27U C33U C66U]	0.536
GUUCCGUUGGCGUAAUGGUAACGCGUUUCCCUCUUAAGGAGAAGACUGCGGGUUCGAGUCCCGUACGGUACG [C27U C34U A69U]	0.528
GUUCCGUUGGCGUAAUGGUAACGCGUUUCCCUCUUAAGGAGAAGACCGCGGGGUCGAGUCCCGUACGGUACG [C27U C34U U47C U53G A69U]	≤ 0.5
GUUCCGUUGGCGUAAUGGUAACGCGUUUCCCUCCUAAGGAGAAGAAUGCGGGUUCGCGUCCCGUACGGAACG [C27U C46A A57C]	0.726
GUUCCGUUGGCGUAAUGGUAACGCGUUUCCCUCCUAAGGAGAAGAUUGCGGGUUCGGGUCCCGUACGGAACG [C27U C46U A57G]	0.679
GUUCCGUUGGCGUAAUGGUAACGCGUUUCCCUCCUAAGGAGAAGAUUACGGGUUCGAGUCCCGUACGGACCG [C27U C46U G48A A70C]	0.669
GUUCCGUUGGCGUAAUGGUAACGCGUUUCCCUCCUAAGGAGAAGACUGGGGGUUCGAGUCCCGUACGGAACG [C27U C49G]	0.916
GUUCCGUUGGCGUAAUGGUAACGCGUUUCCCUCCUAAGGAGAAGACUGUGGGUUCGGGUCCCGUACGGAACG [C27U C49U A57G]	0.703
GUUCCGUUGGCGUAAUGGUAACGCGUUUCCCUCCUAAGGAGAAGACUGCGGGUUAGAGUCCCGUACGGCACG [C27U C55A A69C]	0.573
GUUCCGUUGGCGUAAUGGUAACGCGUUUCCCUCCUAAGGAGAAGACUGCGGGUUUGAGUCCCGUACGGAUCG [C27U C55U A70U]	0.504
GUUCCGUUGGCGUAAUGGUAACGCGUUUCCCUCCUAAGGAGAAGACUGCGGGUUUGAGUCCCGUACCGAACG [C27U C55U G67C]	0.572
GUUCCGUUGGCGUAAUGGUAACGCGUUUCCCUCCUAAGGAGAAGACUGCGGGUUCGAGUCUCGUACGGAACG [C27U C61U]	1.01
GUUCCGUUGGCGUAAUGGUAACGCGUUUCCCUCCUAAGGAGAAGACUGCGGGUUCGAGUCCGGUACGGAACG [C27U C62G]	0.669
GUUCCGUUGGCGUAAUGGUAACGCGUUUCCCUCCUAAAGAGAAGACUGCGGGUUAGAGUCCCGUACGGAACG [C27U G38A C55A]	≤ 0.5

Variant	yeast fitness
GUUCCGUUGGCGUAAUGGUAACGCGUUUCCCUCCUAAAGAGAAGACUGCGGGUUCGAGGCCCGCUCGGAACG [C27U G38A U59G U64C A65U]	≤ 0.5
GUUCCGUUGGCGUAAUGGUAACGCGUUUCCCUCCUAACGCGCAGACUGCGGGUUCGAGUCCCGUACGGAACG [C27U G38C A40C A42C]	≤ 0.5
GUUCCGUUGGCGUAAUGGUAACGCGUUUCCCUCCUAACGAGAAGACUGCGGGUUCGGGUCCCGUCCGGAACG [C27U G38C A57G A65C]	≤ 0.5
GUUCCGUUGGCGUAAUGGUAACGCGUUUCCCUCCUAAGAAGAAGACUGCGGGUUCGAGUCCCGUACGUAACG [C27U G39A G68U]	0.54
GUUCCGUUGGCGUAAUGGUAACGCGUUUCCCUCCUAAGGAAAAGACUGCGGGUUCGAGUCCCGUACGGAACG [C27U G41A]	0.939
GUUCCGUUGGCGUAAUGGUAACGCGUUUCCCUCCUAAGGACAAGACUGCGGGUUCGAGUCCCGUCCGGAACG [C27U G41C A65C]	0.588
GUUCCGUUGGCGUAAUGGUAACGCGUUUCCCUCCUAAGGACAAGACUGCGGGAUCGAGUCCUGUACGGAACG [C27U G41C U53A C62U]	≤ 0.5
GUUCCGUUGGCGUAAUGGUAACGCGUUUCCCUCCUAAGGAGAAAACUGCGGGUUCGAGUCCCGUACGGAACG [C27U G44A]	0.887
GUUCCGUUGGCGUAAUGGUAACGCGUUUCCCUCCUAAGGAGAACACUGCGGGUUCGACUCCCGUACGGAACG [C27U G44C G58C]	0.655
GUUCCGUUGGCGUAAUGGUAACGCGUUUCCCUCCUAAGGAGAAGACUACGGGUUCGAGUCCCGUACGGAACG [C27U G48A]	1.1
GUUCCGUUGGCGUAAUGGUAACGCGUUUCCCUCCUAAGGAGAAGACUACGGGUUCGAGUCCCGUUCGGAACG [C27U G48A A65U]	0.714
GUUCCGUUGGCGUAAUGGUAACGCGUUUCCCUCCUAAGGAGAAGACUCCGGGUUCGCGUCCCGUACGGAACG [C27U G48C A57C]	≤ 0.5
GUUCCGUUGGCGUAAUGGUAACGCGUUUCCCUCCUAAGGAGAAGACUGCCGGUUCGAGUCCCGUACGGAACG [C27U G50C]	0.618
GUUCCGUUGGCGUAAUGGUAACGCGUUUCCCUCCUAAGGAGAAGACUGCCGGUUCGAGUCCCGUCCGGAACG [C27U G50C A65C]	≤ 0.5
GUUCCGUUGGCGUAAUGGUAACGCGUUUCCCUCCUAAGGAGAAGACUGCGCGUUAGAGUCCCGUCCGGAACG [C27U G51C C55A A65C]	≤ 0.5
GUUCCGUUGGCGUAAUGGUAACGCGUUUCCCUCCUAAGGAGAAGACUGCGCGUUCGAGCCCCGUACGGAACG [C27U G51C U59C]	≤ 0.5
GUUCCGUUGGCGUAAUGGUAACGCGUUUCCCUCCUAAGGAGAAGACUGCGGAUUCGAGUCCCGUACGGAACG [C27U G52A]	0.7
GUUCCGUUGGCGUAAUGGUAACGCGUUUCCCUCCUAAGGAGAAGACUGCGGCUUCGAGUCCCGUACGGAACG [C27U G52C]	0.7
GUUCCGUUGGCGUAAUGGUAACGCGUUUCCCUCCUAAGGAGAAGACUGCGGGUUCGAAUCCCAUACGGAACG [C27U G58A G63A]	0.53
